This note sets out measurements from ChEMBL document CHEMBL1137821, “Design of non-nucleoside inhibitors of HIV-1 reverse transcriptase with improved drug resistance properties. 1” (J Med Chem, 2004).

Molecules are shown by their SMILES.

Assay [1] has as its system MT4. Put plainly: Inhibitory concentration against nevirapine resistant human immunodeficiency virus type 1 mutant type Tyr181Cys was determined in MT-4 cells. It is filed as functional, cell-based. Put shortly:
(§1)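 Whole-cell antiviral assay in MT4 cells, a human T-cell lymphotropic virus-transformed line. Cells were infected with wild-type HIV-1 strain IIIB or with nevirapine-resistant HIV-1 carrying the Tyr181Cys RT mutation. Inhibition was read by a propidium iodide-based colorimetric assay that estimates DNA content.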

The target of assay [2] is T1, Human immunodeficiency virus type 1 reverse transcriptase (Human immunodeficiency virus 1, UniProt Q72547). Put plainly: Concentration required for 50% inhibition of human immunodeficiency virus type 1 reverse transcriptase mutant type Cys181.
The target of assay [3] is T1, Human immunodeficiency virus type 1 reverse transcriptase. The assay is described as follows: Concentration required for 50% inhibition of human immunodeficiency virus type 1 reverse transcriptase Ile100.
The subject of assay [4] is MT4. The assay is described as follows: Inhibitory concentration against human immunodeficiency virus type 1 was determined in MT-4 cells. It is filed as functional, cell-based. Put shortly: as §1
The target of assay [5] is T1, Human immunodeficiency virus type 1 reverse transcriptase. Put plainly: Concentration required for 50% inhibition of human immunodeficiency virus type 1 reverse transcriptase mutant type Ile100. A digest of the protocol: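 Inhibition of mutant HIV-1 RT enzyme, tested alongside wild-type RT; IC50 values are the mean of two independent experiments.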

What is called IC50 is the midpoint of a concentration-inhibition curve. Higher therefore signals weaker potency in that assay. With `CCCc1c(SC2CCCCC2)c2cc(Cl)ccc2[nH]c1=O`, the IC50 came out at 360 nM in the assay on MT4 [1], 860 nM in assay [2], 1610 nM in assay [3] and 100 nM with MT4 [4].
Turning to `CC(C)c1c(OC2CCCCC2)c2cc(Cl)ccc2[nH]c1=O`, the IC50 with MT4 [1] amounted to 710 nM; in assay [2], 2500 nM; in assay [5] it was 1960 nM; in the assay on MT4 [4], 50 nM.
`CCCc1c(OC2CCCCC2)c2cc(Cl)ccc2[nH]c1=O`: the IC50 with MT4 [1] came out at 600 nM; in assay [2], 1130 nM; in assay [5], 1360 nM; in the assay on MT4 [4], 30 nM.
On to `CCCc1c([S+]([O-])C2CCCCC2)c2cc(Cl)ccc2[nH]c1=O` (stereo unspecified), for which the IC50 in the assay with MT4 [1] was 2210 nM; in assay [2], 1260 nM; in assay [3], 2380 nM; with MT4 [4] it was 240 nM.
